Screening data: PubChem, Broad Institute
The list is not random: actives were taken first. Their share in the collection is about 0.86%.
AF4-AF9 inh – blocks AF4 peptide binding to human AF9; inhibition, % at 10 µM; 350,000 compounds, 0.47% hits; P42568; AlphaScreen, biotin-AF4 peptide binding to FLAG-AF9;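 active = every replicate reaching a set inhibition limit, whatever the replicate mean, cut at about 25% in these data; inconclusive = mean inhibition reaches that limit but some replicates miss it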;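 also: 0% = plate neutral control median and 100% = total signal loss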
Rtt109 Vps75 – inhibitors of Candida albicans Rtt109/Vps75 histone acetyltransferase; purified Rtt109/Vps75, ThioGlo CoA-SH fluorescence, 4 h; inhibition, % at 34.9 µM; 330,000 compounds, 0.16% hits;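 active = inhibition of at least 50% in every replicate; inconclusive = best replicate reaches 50% inhibition but some replicates fall short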
Target sequence (Q5AAJ8 whole entry, looked up): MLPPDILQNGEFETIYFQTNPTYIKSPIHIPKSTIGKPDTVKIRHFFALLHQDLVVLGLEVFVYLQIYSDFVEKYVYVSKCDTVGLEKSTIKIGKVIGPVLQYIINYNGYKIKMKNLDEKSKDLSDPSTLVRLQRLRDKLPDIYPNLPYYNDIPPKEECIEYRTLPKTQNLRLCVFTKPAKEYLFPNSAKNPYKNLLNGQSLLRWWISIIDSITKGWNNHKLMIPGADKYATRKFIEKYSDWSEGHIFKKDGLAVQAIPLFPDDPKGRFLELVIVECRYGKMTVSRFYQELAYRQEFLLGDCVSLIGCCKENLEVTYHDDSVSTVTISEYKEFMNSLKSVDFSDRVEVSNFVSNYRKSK
miR-122 sensor – inhibitors of miR-122 in Huh7 cells | 340,000 compounds, 0.3% hits | activation (reporter increase), % at 12.5 µM | Huh7 miR-122 Renilla luciferase sensor, 48 h; neutral wells = 0, positive control = 100 | AID 602342;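 active = mean replicate activation score at least 90 and every replicate individually at or above 90; inconclusive = only one of the two criteria met; inactive = neither criterion met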;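 also: higher luciferase means less miR-122 activity so hits act as miR-122 inhibitors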
S100A4 MyoIIA – blocks human S100A4 binding to myosin IIA peptide; P26447; S100A4/TAMRA-MyoIIA peptide fluorescence polarization; inhibition, % at 10.7 µM; 360,000 compounds, 0.14% hits;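 active = mean inhibition of at least 70% across replicates, with every replicate also reaching that level; inconclusive = mean inhibition reaches 70% but some replicates fall short; inactive = mean inhibition below 70%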
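Test system: S100A4 monomer protein; Medium: HEPES pH 7.2 with CaCl2, KCl, NaCl, DTT, Triton; Probe or stimulus: TAMRA-labelled myosin IIA heavy-chain peptide probe, 5 nM; Doses: one dose per compound; Times: polarization read 5 min after assay mix addition, stable 5–60 min; Benchmarks: neutral control DMSO, positive control TFP.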
ERAP1 inh – blocks human ERAP1 aminopeptidase activity. recombinant ERAP1, Leu-AMC fluorescence, 60 min. inhibition, % at 10.7 µM. AID 652197. 340,000 compounds, 0.15% hits;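 active = mean replicate inhibition of at least 30%, or all replicates individually reaching that 30% level; inactive = mean below 30% and not every replicate reaching it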;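 also: 0% = neutral control wells and 100% = L-leucinethiol positive control wells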
Alpha interfer – AlphaScreen signal interference counter-screen hit; AID 720494; AC50, µM (doses to about 12 µM), without a hit: top-dose activity change, negative = inhibition; shares compounds with AF4-AF9 inh; signal luminescence; 530 compounds, 45% hits; cut-off not given, nearly all actives have AC50 up to about 14 µM
* hit, by the source's call; ? = inconclusive; / = no result shown; [ ] = another dose, or the depositor's remark.

SMILES	AF4-AF9 inh	Rtt109 Vps75	miR-122 sensor	S100A4 MyoIIA	ERAP1 inh	Alpha interfer
O=C(CCCC(=O)c1ccccc1)Nc1ccc(F)cc1	-5	-2	0	-2	3	/
COC(=O)C1CSC(C)(C)C(=O)N1 (stereo unspecified)	-3	-1	-4	-9	-4	/
COc1ccccc1N1CCN(/N=C/c2cccc(Cl)c2)CC1	27*	4	-19	0	0	-26%
Cc1ccc(N2CCOCC2)c2c1C(=O)c1ccccc1C2=O	64*	11	/	-2	-1	10µM*
CCCN(C)C[C@H]1Oc2ncc(C#Cc3ccc(OC)cc3)cc2C(=O)N([C@H](C)CO)C[C@H]1C	6	/	6[16.7 µM]	42	3	/
COc1ccc(N2CCN(c3cc(C)nc4ccc(OC)cc34)CC2)cc1	34*	-7	0	-1	-4	-38%
CC(C)C#Cc1cnc2c(c1)C(=O)N([C@H](C)CO)C[C@H](C)[C@H](CN(C)Cc1cccc(F)c1)O2	-2	/	14[16.7 µM]	-9	6	/
Oc1ccccc1/C=N/[n+]1ccccc1	6	8	4	-4	97*	/
COc1cccc(CNCCc2c[nH]c3ccccc23)c1OCc1ccccc1	27*	3	/	1	-3	-40%
C[C@@H]1CN([C@@H](C)CO)C(=O)Cc2cc(NC(=O)Nc3cccc4ccccc34)ccc2O[C@@H]1CN(C)C(=O)NC1CCCCC1	-25	/	167*[16.7 µM]	-5	0	/
CO[C@H](CN(C)S(=O)(=O)c1ccc(Cl)cc1)[C@@H](C)CN([C@@H](C)CO)S(=O)(=O)c1cccc(Cl)c1	-1	/	/	0	-3	/
C[C@@H]1CN([C@H](C)CO)C(=O)c2cc(NC(=O)Nc3ccc4c(c3)OCO4)ccc2O[C@@H]1CN(C)C(=O)Nc1ccccc1	/	/	-3[16.7 µM]	/	/	/
CN(C)c1ccc(Nc2nc(N)c3ccccc3n2)cc1	60*	1	/	0	-23	12µM*
COc1ccc(/C=C/c2ccncc2)cc1OC	/	-5	5	/	/	/
CN(C)c1ccc(CNCCC(Cc2ccccc2)c2ccco2)cc1 (stereo unspecified)	49*	18	-1	-9	/	10µM*
C[C@@H]1CN([C@@H](C)CO)C(=O)c2c(c3ccccc3n2C)-c2ccccc2CO[C@@H]1CN(C)C(=O)[C@@H](Cc1ccccc1)N(C)C	12	/	/	38	2	/
Cc1ccc(S(=O)(=O)Nc2ccc(-n3cnnn3)cc2)cc1	-10	1	/	-3	2	/
C[C@H](CO)N1C[C@H](C)[C@H](CN(C)C(=O)NC2CCCCC2)Oc2ccc(NC(=O)Cc3ccccc3)cc2C1=O	-2	/	7[16.7 µM]	4	-3	/
COc1ccc(C2NC(=O)C(C#N)=C(S)N2c2ccccc2)cc1OC (stereo unspecified)	-3	-6	/	-1	5	/
Cc1[nH]c2ccccc2c1N=Nc1ccccc1F	41*	24	/	-1	3	8µM*
CCCCC(=O)NC(c1ccccc1Cl)c1ccc2cccnc2c1O (stereo unspecified)	2	2	-16	1	-2	/
COc1ccc(NC(=O)Nc2ccc3c(c2)[C@H]2C[C@H](CC(=O)NCCc4ccccc4)O[C@@H](CO)[C@H]2O3)cc1	-9	/	40[16.7 µM]	-2	2	/
COc1ccc(NC2CCCN(Cc3cccc4cnccc34)C2)cc1OC (stereo unspecified)	26*	9	-14	-7	3	-28%
COc1ccccc1CNC(=O)C[C@H]1CC[C@@H](NC(C)=O)[C@H](CO)O1	-3	/	/	2	-4	/
